Drawing on ChEMBL document CHEMBL1138066, “Semisynthetic maytansine analogues for the targeted treatment of cancer” (J Med Chem, 2006), this text covers IC50 for 25 molecules.

Some results are limits rather than exact numbers.

In assay [1] the test system is KB. The assay can be described thus: Cytotoxicity against human KB cell line by clonogenic plating efficiency assay after 72 hrs. The class given is functional, cell-based. Put shortly:
(§1)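 Clonogenic assay: 1000 cells per well in 6-well dishes, exposed to free maytansinoids (0 to 3 nM) for 72 h, then medium replaced with fresh medium. Colonies grown 7-10 days after plating, fixed and stained with 0.2% crystal violet in 10% formalin/PBS, counted. Surviving fraction = colonies in drug-treated wells / colonies in control wells; IC50 in nM.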

Assay [2] deals with SK-BR-3. The assay is described as follows: Cytotoxicity against human SK-Br-3 cell line by clonogenic plating efficiency assay after 72 hrs. The class given is functional, cell-based. The settings on record: SK-BR-3, 72 h. A digest of the protocol:
as §1

Assay [3] has as its system OVCAR-3. The assay can be described thus: Cytotoxicity against human Ovcar3 cell line by clonogenic plating efficiency assay after 24 hrs. The settings on record: OVCAR-3, 24 h.
The test system of assay [4] is SW-620. The assay can be described thus: Cytotoxicity against human SW620 cell line by clonogenic plating efficiency assay after 24 hrs. The following applies: SW-620, 24 h.
Assay [5] deals with HCT-15. The assay is described as follows: Cytotoxicity against human HCT15 cell line by clonogenic plating efficiency assay after 72 hrs. The class given is cell-based. The following applies: HCT-15, 72 h.
Assay [6] relates to A-431. The assay is described as follows: Cytotoxicity against human A431 cell line by clonogenic plating efficiency assay after 72 hrs. The class given is functional, cell-based. The settings on record: A-431, 72 h.
Assay [7] deals with A-375. The assay can be described thus: Cytotoxicity against human A375 cell line by clonogenic plating efficiency assay after 72 hrs. The format is functional, cell-based. The following applies: A-375, 72 h. A digest of the protocol:
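Clonogenic survival: 1000 cells per well were plated and exposed to free or antibody-conjugated maytansinoid (0 to 3 nM) for 72 h. Medium was then replaced with fresh medium, and colonies grew for a total of 7-10 days after plating. Colonies were fixed and stained with 0.2% crystal violet in 10% formalin/PBS, then counted. Surviving fraction = colonies in drug-exposed wells / colonies in control wells.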

The subject of assay [8] is MCF7. The assay can be described thus: Cytotoxicity against human MCF7 cell line by clonogenic plating efficiency assay after 72 hrs. The format is functional, cell-based. The following applies: MCF7, 72 h.
Assay [9] has as its system A549. The assay can be described thus: Cytotoxicity against human A549 cell line by clonogenic plating efficiency assay after 72 hrs. The format is functional, cell-based. The following applies: A549, 72 h.

One may read the IC50 as the point on the concentration scale where inhibition reaches its midpoint. A low value points to greater potency in that assay. For the molecule `COc1cc2cc(c1Cl)N(C)C(=O)CC(OC(=O)[C@H](C)N(C)C(=O)CC[C@@H](C)SSC)C1(C)OC1C(C)C1CC(O)(NC(=O)O1)C(OC)/C=C/C=C(\C)C2` (stereo partly specified), the IC50 in assay [1] amounted to 0.042 nM; in [2], 0.027 nM.
Taken in the same sequence, the figures for `COc1cc2cc(c1Cl)N(C)C(=O)CC(OC(=O)[C@H](C)N(C)C(=O)CC[C@H](C)SSC)C1(C)OC1C(C)C1CC(O)(NC(=O)O1)C(OC)/C=C/C=C(\C)C2` (stereo partly specified) were 0.04 nM and 0.032 nM.
The matching figures for `COc1cc2cc(c1Cl)N(C)C(=O)CC(OC(=O)[C@@H](C)N(C)C(=O)CCC(C)(C)SSC)C1(C)OC1C(C)C1CC(O)(NC(=O)O1)C(OC)/C=C/C=C(\C)C2` (stereo partly specified): greater than 0.3 nM and greater than 0.3 nM.
In assay [1], `COc1cc2cc(c1Cl)N(C)C(=O)CC(OC(=O)[C@H](C)N(C)C(=O)CCSSc1ccccc1)C1(C)OC1C(C)C1CC(O)(NC(=O)O1)C(OC)/C=C/C=C(\C)C2` (stereo partly specified) showed a half-inhibitory concentration (IC50) of 0.1 nM.
Take `COc1cc2cc(c1Cl)N(C)C(=O)CC(OC(=O)[C@H](C)N(C)C(=O)CCC(C)(C)SSCCCC(=O)O)C1(C)OC1C(C)C1CC(O)(NC(=O)O1)C(OC)/C=C/C=C(\C)C2` (stereo partly specified): the figures for the IC50 in assay [1] and in [2] were 23 nM and 7.1 nM, respectively.
The matching figures for `COc1cc2cc(c1Cl)N(C)C(=O)CC(OC(=O)[C@@H](C)N(C)C(=O)CC[C@H](C)SSC)C1(C)OC1C(C)C1CC(O)(NC(=O)O1)C(OC)/C=C/C=C(\C)C2` (stereo partly specified): greater than 3 nM and greater than 3 nM.
For the molecule `COc1cc2cc(c1Cl)N(C)C(=O)CC(OC(=O)[C@@H](C)N(C)C(=O)CCCSSC)C1(C)OC1C(C)C1CC(O)(NC(=O)O1)C(OC)/C=C/C=C(\C)C2` (stereo partly specified), the concentration for half-maximal inhibition (IC50) in assay [1] amounted to 2 nM. This counts as single-digit nanomolar.
As to `COc1cc2cc(c1Cl)N(C)C(=O)CC(OC(=O)[C@@H](C)N(C)C(=O)CCS)C1(C)OC1C(C)C1CC(O)(NC(=O)O1)C(OC)/C=C/C=C(\C)C2` (stereo partly specified), the IC50 in assay [1] and in assay [2] was greater than 3 nM each time.
With `COc1cc2cc(c1Cl)N(C)C(=O)CC(OC(=O)[C@@H](C)N(C)C(=O)CCC(C)(C)S)C1(C)OC1C(C)C1CC(O)(NC(=O)O1)C(OC)/C=C/C=C(\C)C2` (stereo partly specified), the IC50 in [1] was greater than 1 nM; in [2] it was 3.3 nM.
For the molecule `COc1cc2cc(c1Cl)N(C)C(=O)CC(OC(=O)[C@@H](C)N(C)C(=O)CCSSC)C1(C)OC1C(C)C1CC(O)(NC(=O)O1)C(OC)/C=C/C=C(\C)C2` (stereo partly specified), the IC50 in assay [1] was found to be 3 nM; in assay [2], 6 nM.
As for `COc1cc2cc(c1Cl)N(C)C(=O)CC(OC(=O)[C@H](C)N(C)C(=O)CCSSC)C1(C)OC1C(C)C1CC(O)(NC(=O)O1)C(OC)/C=C/C=C(\C)C2` (stereo partly specified), the IC50 in assay [3] was 0.05 nM; in assay [4] it was 0.04 nM; in assay [1] it was 0.029 nM; in assay [5] it was 0.13 nM; in assay [6] it was less than 0.03 nM; in [7] it was 0.03 nM. Also, the IC50 in assay [8] is less than 0.03 nM; in assay [9], 0.12 nM; in assay [2], 0.014 nM.
`COc1cc2cc(c1Cl)N(C)C(=O)CC(OC(=O)[C@H](C)N(C)C(=O)CCCSSC)C1(C)OC1C(C)C1CC(O)(NC(=O)O1)C(OC)/C=C/C=C(\C)C2` (stereo partly specified): the figures for the IC50 in assay [1] and in assay [2] were 0.0085 nM and 0.038 nM, respectively.
The matching figures for `COc1cc2cc(c1Cl)N(C)C(=O)CC(OC(=O)[C@H](C)N(C)C(=O)CCSSC(C)CCC(=O)O)C1(C)OC1C(C)C1CC(O)(NC(=O)O1)C(OC)/C=C/C=C(\C)C2` (stereo partly specified): 1.8 nM and 3.4 nM.
The matching figures for `COc1cc2cc(c1Cl)N(C)C(=O)CC(OC(=O)[C@H](C)N(C)C(=O)CCC(C)S)C1(C)OC1C(C)C1CC(O)(NC(=O)O1)C(OC)/C=C/C=C(\C)C2` (stereo partly specified): 0.077 nM and 0.031 nM.
The matching figures for `COc1cc2cc(c1Cl)N(C)C(=O)CC(OC(=O)[C@H](C)N(C)C(=O)CCC(C)(C)SSC)C1(C)OC1C(C)C1CC(O)(NC(=O)O1)C(OC)/C=C/C=C(\C)C2` (stereo partly specified): 0.0011 nM and 0.0032 nM.
On to `COc1cc2cc(c1Cl)N(C)C(=O)CC(OC(=O)[C@H](C)N(C)C(=O)CCS)C1(C)OC1C(C)C1CC(O)(NC(=O)O1)C(OC)/C=C/C=C(\C)C2` (stereo partly specified), for which the IC50 in assay [1] and in [2] was 1.1 nM in each case.
Consider `COc1cc2cc(c1Cl)N(C)C(=O)CC(OC(=O)[C@H](C)N(C)C(=O)CCC(C)(C)S)C1(C)OC1C(C)C1CC(O)(NC(=O)O1)C(OC)/C=C/C=C(\C)C2` (stereo partly specified), for which the IC50 is 0.29 nM in [1] and 0.12 nM in assay [2].
The matching figures for `COc1cc2cc(c1Cl)N(C)C(=O)CC(OC(=O)[C@H](C)N(C)C(=O)CCSSCCC(=O)N(C)[C@@H](C)C(=O)OC1CC(=O)N(C)c3cc(cc(OC)c3Cl)C/C(C)=C/C=C/C(OC)C3(O)CC(OC(=O)N3)C(C)C3OC13C)C1(C)OC1C(C)C1CC(O)(NC(=O)O1)C(OC)/C=C/C=C(\C)C2` (stereo partly specified): 0.14 nM and 0.1 nM.
Turning to `COc1cc2cc(c1Cl)N(C)C(=O)CC(OC(=O)[C@@H](C)N(C)C(=O)CC[C@@H](C)SSC)C1(C)OC1C(C)C1CC(O)(NC(=O)O1)C(OC)/C=C/C=C(\C)C2` (stereo partly specified), the IC50 was 2.4 nM in [1] and 2.2 nM in assay [2].
The matching figures for `COc1cc2cc(c1Cl)N(C)C(=O)CC(OC(=O)[C@H](C)N(C)C(=O)CCC(C)(C)SSC(C)(C)CCC(=O)N(C)[C@@H](C)C(=O)OC1CC(=O)N(C)c3cc(cc(OC)c3Cl)C/C(C)=C/C=C/C(OC)C3(O)CC(OC(=O)N3)C(C)C3OC13C)C1(C)OC1C(C)C1CC(O)(NC(=O)O1)C(OC)/C=C/C=C(\C)C2` (stereo partly specified): 0.0016 nM and 0.0012 nM.
The matching figures for `COc1cc2cc(c1Cl)N(C)C(=O)CC(OC(=O)[C@@H](C)N(C)C(=O)CCC(C)SSC)C1(C)OC1C(C)C1CC(O)(NC(=O)O1)C(OC)/C=C/C=C(\C)C2` (mixture of isomers): 1.2 nM and 0.22 nM.
Regarding `COc1cc2cc(c1Cl)N(C)C(=O)CC(OC(=O)[C@H](C)N(C)C(=O)CCC(C)SSC)C1(C)OC1C(C)C1CC(O)(NC(=O)O1)C(OC)/C=C/C=C(\C)C2` (mixture of isomers), the IC50 was found to be 0.011 nM in assay [1] and 0.0042 nM in assay [2].
For `COc1cc2cc(c1Cl)N(C)C(=O)C[C@H](OC(=O)[C@H](C)N(C)C(C)=O)[C@]1(C)O[C@H]1[C@H](C)[C@@H]1C[C@@](O)(NC(=O)O1)[C@H](OC)/C=C/C=C(\C)C2` [MAYTANSINE], the IC50 in [3] was 0.1 nM; in [4] it was greater than 0.1 nM; in assay [1], 0.034 nM; in assay [5], 0.75 nM; in assay [6], 0.04 nM; in assay [7] it was 0.037 nM. The results for the IC50 in assay [8], in assay [9] and in assay [2] were 0.044 nM, 0.16 nM and 0.03 nM, respectively.
Regarding `COc1cc2cc(c1Cl)N(C)C(=O)CC(O)C1(C)OC1C(C)C1CC(O)(NC(=O)O1)C(OC)/C=C/C=C(\C)C2` (stereo unspecified) [MAYTANSINOL], the values for the IC50 in assay [1] and in [2] were greater than 3 nM and 1.2 nM, respectively.
Regarding `COc1cc2cc(c1Cl)N(C)C(=O)CC(OC(=O)[C@H](C)N(C)C(=O)CSSC)C1(C)OC1C(C)C1CC(O)(NC(=O)O1)C(OC)/C=C/C=C(\C)C2` (stereo partly specified) [METHYLDITHIOACETYL MAYTANSINOID], inhibition in assay [1] was half-maximal at 0.19 nM (IC50).
